Assay results pooled from the literature.
Each line is one published result; the experiments were not run side by side.
Target: Calcium/calmodulin-dependent protein kinase type 1G (CAMK1G, Homo sapiens, UniProt Q96NX5)

| Compound | assay | conditions | quantity | result |
| --- | --- | --- | --- | --- |
| O=C1NC(c2ccccn2)Sc2ccccc21 (stereo not drawn) | cell-free assay, competition with immobilised ligand | 1 µM | remaining binding | 100% |
| O=C(Nc1cnn(-c2csc(C(=O)NC3COC3)c2)c1)Nc1ccccc1Cl | enzyme activity, inhibitor | 5 µM | remaining activity | 94.2% |
| O=C(NCCCC1CCCCC1)c1ccc(CNC(=O)c2cnn(-c3ccccc3)c2C(F)(F)F)cc1 | cell-free assay, competition with immobilised ligand | 0.1 µM | remaining binding | 100% |
| Nc1ncnc2occ(-c3ccc(NC(=O)Nc4cc(C(F)(F)F)ccc4F)cc3)c12 | cell-free assay | 20 µM | remaining signal | 41% |
| Cc1cc(NC(=O)c2cccc3cc(-c4cccc5[nH]nc(N)c45)ccc23)ccc1F | enzyme activity, inhibitor | 0.1 µM | activity vs control | 102% |
| O=C1Nc2ccc(Cl)cc2C1=Cc1cc(Cl)c(O)c(Cl)c1 | cell-free assay | 0.5 µM | remaining signal | 96.6% |
| Cc1ccc(C(=O)Nc2ccc(CN3CCN(C)CC3)c(C(F)(F)F)c2)cc1C#Cc1cnc2cccnn12 | cell-free assay | 23.5 nM | remaining signal | 95% |
| COc1cc2c(Nc3ccc(Br)cc3F)ncnc2cc1OCC1CCN(C)CC1 | cell-free assay | 0.5 µM | remaining signal | 101% |
| CN1CC(Oc2cnc(C#N)cc2-c2ccn3nc(NC(=O)C4CC4)cc3c2)C1 | enzyme activity, inhibitor | 1 µM | inhibition | -1% |
| N#CCCc1ccc2c(c1)-c1[nH]c3ccc([N+](=O)[O-])cc3c1CC(=O)N2 | cell-free assay | 0.5 µM | remaining signal | 103% |
| Cc1sc(C(=O)NC2COC2)cc1-n1cc(NC(=O)Nc2c(F)cccc2Cl)cn1 | enzyme activity, inhibitor | 10 µM | remaining activity | 93.1% |
| c1ccc(N2CCN(Cc3nc4ccccc4[nH]3)CC2)nc1 | cell-free assay, competition with immobilised ligand | 1 µM | remaining binding | 100% |
| COc1cc(Cl)c(C(=O)N[C@@H](CN[C@H]2CC[C@@H](N)CC2)Cc2ccc(C#N)cc2)cc1-c1ccc(CN[C@H](C)c2ccc(C)cc2)o1 | enzyme activity, inhibitor | 1 µM | remaining activity | 99% |
| CC(C)(O)[C@H]1CC[C@H](Nc2ccc3ncc(-c4cccc(C(F)(F)F)c4)n3n2)CC1 | enzyme activity, inhibitor | 1 µM | remaining activity | 81.6% |
| CO[C@@H](C)c1c(Nc2ccc([C@@H](N(C)C(=O)C3CCS(=O)(=O)CC3)C(F)(F)F)cc2)cnc2cc(Cl)nn12 | cell-free assay, competition with immobilised ligand | 1 µM | remaining binding | 100% |
